Assay results from different studies.
Each line is one published result; the experiments were not run side by side.
EGFR L858R/T790M: Epidermal growth factor receptor (EGFR, Homo sapiens, UniProt P00533, L858R/T790M)
EGFR: Epidermal growth factor receptor (EGFR, Homo sapiens, UniProt P00533)

`COC(=O)[C@]12CCC(C)(C)C[C@H]1[C@H]1C(=O)C=C3[C@@]4(C)C=C(C#N)C(=O)C(C)(C)[C@@H]4CC[C@@]3(C)[C@]1(C)CC2` gave a Kd of 1100 nM (EGFR L858R/T790M; binding, MST).
`Cc1c(Cc2ccccc2)c(=O)oc2c(C)c(OCC(=O)NN=Cc3ccc([N+](=O)[O-])cc3)ccc12` has an IC50 of 313 nM (EGFR; enzyme activity, inhibitor, ATP luminescence).
`C=CC(=O)N1CC[C@@H](Oc2nc(Nc3ccc(N4CCC(N5CCN(C)CC5)CC4)cc3)c(C(N)=O)nc2CC)C1` gave an IC50 of 1.2 nM (EGFR L858R/T790M; enzyme activity, inhibitor).
`CC(C)=CCc1c(O)c(O)c2oc3c(O)ccc(O)c3c(=O)c2c1CC=C(C)C` gave a Kd of 19000 nM (EGFR; binding, SPR).
`Cc1ccc2c(-c3cc4c(CN5CCN(Cc6ccccn6)CC5)cnc(C)c4o3)cc(=O)oc2c1` has an IC50 of 12.4 nM (EGFR L858R/T790M; enzyme activity, inhibitor, ADP detection).
The IC50 of `O=C(O)Cc1csc(NC(=O)c2cc3ccccc3[nH]2)n1` is reported as 618 nM (EGFR; enzyme activity, inhibitor, ELISA).
The IC50 of `O=C(CCn1c(=O)ccc2ccccc21)N1CCOCC1` is reported as 52.7 nM (EGFR; enzyme activity, inhibitor).
`CCc1c(C)c2ccc(OCC(=O)NN=Cc3ccc([N+](=O)[O-])cc3)cc2oc1=O` has an IC50 of 414 nM (EGFR; enzyme activity, inhibitor, ATP luminescence).
`Cc1ncc(CN2CCc3ccccc3C2)c2cc(C(=O)c3ccc4c(c3)OCCO4)oc12` has an IC50 of 10.8 nM (EGFR L858R/T790M; enzyme activity, inhibitor, ADP detection).
`COc1ccc2[nH]c(C(=O)Nc3nc(CC(=O)O)cs3)cc2c1` has an IC50 of 1740 nM (EGFR; enzyme activity, inhibitor, ELISA).
For `Cc1ncc(CN2CCN(Cc3ccccn3)CC2)c2cc(C(=O)c3ccc4c(c3)OCCO4)oc12`, the IC50 was 3.23 nM (EGFR L858R/T790M; enzyme activity, inhibitor, ADP detection).
For `C=CC(=O)Nc1cc(Nc2ncc(C(=O)OC(C)C)c(-c3cn(C)c4ccccc34)n2)c(OC)cc1N(C)CCN(C)C`, the IC50 was 0.6 nM (EGFR L858R/T790M; enzyme activity, inhibitor).
